Test results from ChEMBL document CHEMBL5724801, “EUbOPEN Chemogenomics Library - Multiplex” (2024).
Values joined by “and” are separate entries in the source; they are usually repeats but may differ in a detail not shown here. Equal values may be shown once.

System: Fibroblast
Test: Multiplex assay against human fibroblast
Type: toxicity, cell-based
Summary of the method: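 Compound was added to live cells that had been stained at seeding with Hoechst33342, BioTracker Green Microtubule Cytoskeleton Dye, MitoTracker Red and Annexin V Alexa Fluor 680, and imaging followed on a CQ1 microscope at 37°C and 5% CO2. CellPathfinder machine-learning gating divided cells into Hoechst high-intensity objects or normal cells, normal cells into healthy, pyknosed or fragmented nuclei, and pyknosed cells into mitotic or apoptotic. Tubulin, mitochondrial-mass and membrane-permeability phenotypes are per cents of healthy-nucleus cells.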

[1] = 12 h, 1 µM, compound concentration 1 uM
[2] = 12 h, 10 µM, compound concentration 10 uM
[3] = 24 h, 1 µM, compound concentration 1 uM
[4] = 24 h, 10 µM, compound concentration 10 uM
[5] = 48 h, 1 µM, compound concentration 1 uM
[6] = 48 h, 10 µM, compound concentration 10 uM

## C[C@H](N)COC(=O)[C@@H](CCCCN)NC(=O)Cc1c(-c2ccc3ccccc3c2)[nH]c2c1ccc1ccccc12
[1]
  Population Apoptotic (%): 32% and 50%
  Population Fragmented Nuclei (%): 18% and 25%
  Population Healthy Nuclei (%): 65% and 51%
  Population Hoechst High Intensity Objects (%): 1% and 4%
  Population Membrane Permeable-Phenotype (%): 0% and 5%
  Population Mitochondria Different-Phenotype (%): 7% and 4%
  Population Mitotic Cells (%): 67% and 50%
  Population Normal (%): 98% and 95%
  Population Pyknosed Nuclei (%): 15% and 23%
  Population Tubulin-Different-Phenotype (%): 32% and 36%
  Total Cell Count: 179 and 170
[2]
  Population Apoptotic (%): 43% and 62%
  Population Fragmented Nuclei (%): 13% and 32%
  Population Healthy Nuclei (%): 69% and 50%
  Population Hoechst High Intensity Objects (%): 2% and 7%
  Population Membrane Permeable-Phenotype (%): 1% and 5%
  Population Mitochondria Different-Phenotype (%): 8% and 6%
  Population Mitotic Cells (%): 56% and 37%
  Population Normal (%): 97% and 92%
  Population Pyknosed Nuclei (%): 16% and 17%
  Population Tubulin-Different-Phenotype (%): 33% and 47%
  Total Cell Count: 183 and 167
[3]
  Population Apoptotic (%): 53% and 29%
  Population Fragmented Nuclei (%): 16% and 25%
  Population Healthy Nuclei (%): 66% and 54%
  Population Hoechst High Intensity Objects (%): 3% and 7%
  Population Membrane Permeable-Phenotype (%): 0% and 3%
  Population Mitochondria Different-Phenotype (%): 5% and 7%
  Population Mitotic Cells (%): 46% and 70%
  Population Normal (%): 96% and 92%
  Population Pyknosed Nuclei (%): 17% and 20%
  Population Tubulin-Different-Phenotype (%): 30% and 39%
  Total Cell Count: 179 and 162
[4]
  Population Apoptotic (%): 63% and 50%
  Population Fragmented Nuclei (%): 13% and 36%
  Population Healthy Nuclei (%): 74% and 50%
  Population Hoechst High Intensity Objects (%): 7% and 6%
  Population Membrane Permeable-Phenotype (%): 0% and 5%
  Population Mitochondria Different-Phenotype (%): 5%
  Population Mitotic Cells (%): 36% and 50%
  Population Normal (%): 92% and 93%
  Population Pyknosed Nuclei (%): 11% and 13%
  Population Tubulin-Different-Phenotype (%): 31% and 54%
  Total Cell Count: 171 and 159
[5]
  Population Apoptotic (%): 72% and 51%
  Population Fragmented Nuclei (%): 21% and 30%
  Population Healthy Nuclei (%): 65% and 50%
  Population Hoechst High Intensity Objects (%): 5% and 2%
  Population Membrane Permeable-Phenotype (%): 0% and 3%
  Population Mitochondria Different-Phenotype (%): 7% and 6%
  Population Mitotic Cells (%): 27% and 48%
  Population Normal (%): 94% and 97%
  Population Pyknosed Nuclei (%): 12% and 18%
  Population Tubulin-Different-Phenotype (%): 26% and 39%
  Total Cell Count: 186 and 169
[6]
  Population Apoptotic (%): 46% and 55%
  Population Fragmented Nuclei (%): 16% and 36%
  Population Healthy Nuclei (%): 68% and 52%
  Population Hoechst High Intensity Objects (%): 9% and 5%
  Population Membrane Permeable-Phenotype (%): 0% and 7%
  Population Mitochondria Different-Phenotype (%): 4% and 8%
  Population Mitotic Cells (%): 53% and 44%
  Population Normal (%): 90% and 94%
  Population Pyknosed Nuclei (%): 15% and 11%
  Population Tubulin-Different-Phenotype (%): 35% and 54%
  Total Cell Count: 185 and 166

## COc1ccccc1N1CCN(C[C@@H](C(=O)NC(C)(C)C)c2ccccc2)CC1.Cl.Cl
[1]
  Population Apoptotic (%): 43% and 40%
  Population Fragmented Nuclei (%): 12% and 25%
  Population Healthy Nuclei (%): 70% and 43%
  Population Hoechst High Intensity Objects (%): 2% and 5%
  Population Membrane Permeable-Phenotype (%): 0%
  Population Mitochondria Different-Phenotype (%): 8% and 4%
  Population Mitotic Cells (%): 56% and 60%
  Population Normal (%): 97% and 94%
  Population Pyknosed Nuclei (%): 16% and 30%
  Population Tubulin-Different-Phenotype (%): 37% and 43%
  Total Cell Count: 141 and 155
[2]
  Population Apoptotic (%): 50% and 48%
  Population Fragmented Nuclei (%): 20% and 32%
  Population Healthy Nuclei (%): 59% and 42%
  Population Hoechst High Intensity Objects (%): 5%
  Population Membrane Permeable-Phenotype (%): 1% and 6%
  Population Mitochondria Different-Phenotype (%): 20% and 12%
  Population Mitotic Cells (%): 50% and 51%
  Population Normal (%): 94%
  Population Pyknosed Nuclei (%): 20% and 24%
  Population Tubulin-Different-Phenotype (%): 66% and 70%
  Total Cell Count: 134 and 116
[3]
  Population Apoptotic (%): 50%
  Population Fragmented Nuclei (%): 12% and 24%
  Population Healthy Nuclei (%): 73% and 55%
  Population Hoechst High Intensity Objects (%): 2% and 3%
  Population Membrane Permeable-Phenotype (%): 0% and 8%
  Population Mitotic Cells (%): 50%
  Population Normal (%): 97% and 96%
  Population Pyknosed Nuclei (%): 14% and 19%
  Population Tubulin-Different-Phenotype (%): 32% and 50%
  Total Cell Count: 143 and 151
[4]
  Population Apoptotic (%): 83% and 40%
  Population Fragmented Nuclei (%): 19% and 39%
  Population Healthy Nuclei (%): 65% and 41%
  Population Hoechst High Intensity Objects (%): 8% and 3%
  Population Membrane Permeable-Phenotype (%): 0% and 8%
  Population Normal (%): 91% and 96%
  Population Pyknosed Nuclei (%): 14% and 19%
  Population Tubulin-Different-Phenotype (%): 63% and 76%
  Total Cell Count: 132 and 116
[5]
  Population Apoptotic (%): 84% and 60%
  Population Fragmented Nuclei (%): 18% and 31%
  Population Healthy Nuclei (%): 71% and 52%
  Population Hoechst High Intensity Objects (%): 5%
  Population Membrane Permeable-Phenotype (%): 1% and 5%
  Population Mitochondria Different-Phenotype (%): 12% and 5%
  Population Mitotic Cells (%): 15% and 40%
  Population Normal (%): 94%
  Population Pyknosed Nuclei (%): 10% and 15%
  Population Tubulin-Different-Phenotype (%): 34% and 56%
  Total Cell Count: 138 and 171
[6]
  Population Apoptotic (%): 84% and 44%
  Population Fragmented Nuclei (%): 18% and 50%
  Population Healthy Nuclei (%): 63% and 41%
  Population Membrane Permeable-Phenotype (%): 0% and 8%
  Population Normal (%): 85% and 96%
  Population Pyknosed Nuclei (%): 18% and 7%
  Population Tubulin-Different-Phenotype (%): 65% and 67%
  Total Cell Count: 122

## CC(C)(O)C(=O)N1CCN(c2ccc(C(F)(F)F)c(C3=C(c4c[nH]c5ccccc45)C(=O)NC3=O)c2)CC1
[1]
  Population Apoptotic (%): 41% and 32%
  Population Fragmented Nuclei (%): 14% and 30%
  Population Healthy Nuclei (%): 68% and 46%
  Population Hoechst High Intensity Objects (%): 2% and 5%
  Population Membrane Permeable-Phenotype (%): 0% and 5%
  Population Mitochondria Different-Phenotype (%): 9% and 5%
  Population Mitotic Cells (%): 58% and 67%
  Population Normal (%): 97% and 94%
  Population Pyknosed Nuclei (%): 17% and 22%
  Population Tubulin-Different-Phenotype (%): 30% and 56%
  Total Cell Count: 144 and 170
[2]
  Population Apoptotic (%): 33% and 35%
  Population Fragmented Nuclei (%): 17% and 26%
  Population Healthy Nuclei (%): 50% and 31%
  Population Hoechst High Intensity Objects (%): 4% and 6%
  Population Mitochondria Different-Phenotype (%): 25% and 10%
  Population Mitotic Cells (%): 66% and 64%
  Population Normal (%): 96% and 93%
  Population Pyknosed Nuclei (%): 32% and 42%
  Population Tubulin-Different-Phenotype (%): 83% and 90%
  Total Cell Count: 125 and 137
[3]
  Population Apoptotic (%): 50% and 31%
  Population Fragmented Nuclei (%): 22% and 31%
  Population Healthy Nuclei (%): 61% and 45%
  Population Hoechst High Intensity Objects (%): 1% and 8%
  Population Membrane Permeable-Phenotype (%): 0% and 2%
  Population Mitochondria Different-Phenotype (%): 3% and 8%
  Population Mitotic Cells (%): 50% and 68%
  Population Normal (%): 98% and 91%
  Population Pyknosed Nuclei (%): 16% and 23%
  Population Tubulin-Different-Phenotype (%): 40% and 58%
  Total Cell Count: 161 and 176
[4]
  Population Apoptotic (%): 26% and 36%
  Population Fragmented Nuclei (%): 24% and 27%
  Population Healthy Nuclei (%): 40% and 33%
  Population Hoechst High Intensity Objects (%): 7% and 3%
  Population Membrane Permeable-Phenotype (%): 2% and 6%
  Population Mitochondria Different-Phenotype (%): 30% and 20%
  Population Mitotic Cells (%): 73% and 63%
  Population Normal (%): 92% and 96%
  Population Pyknosed Nuclei (%): 34% and 39%
  Population Tubulin-Different-Phenotype (%): 79% and 90%
  Total Cell Count: 131 and 138
[5]
  Population Apoptotic (%): 64% and 41%
  Population Fragmented Nuclei (%): 21% and 33%
  Population Healthy Nuclei (%): 61% and 37%
  Population Hoechst High Intensity Objects (%): 5% and 7%
  Population Membrane Permeable-Phenotype (%): 0% and 1%
  Population Mitochondria Different-Phenotype (%): 12% and 15%
  Population Mitotic Cells (%): 36% and 58%
  Population Normal (%): 94% and 92%
  Population Pyknosed Nuclei (%): 17% and 28%
  Population Tubulin-Different-Phenotype (%): 38% and 67%
  Total Cell Count: 155 and 165
[6]
  Population Apoptotic (%): 54%
  Population Fragmented Nuclei (%): 33% and 35%
  Population Healthy Nuclei (%): 27% and 25%
  Population Hoechst High Intensity Objects (%): 12% and 6%
  Population Membrane Permeable-Phenotype (%): 0% and 10%
  Population Mitochondria Different-Phenotype (%): 53% and 30%
  Population Mitotic Cells (%): 45%
  Population Normal (%): 87% and 93%
  Population Pyknosed Nuclei (%): 38% and 40%
  Population Tubulin-Different-Phenotype (%): 93% and 83%
  Total Cell Count: 123 and 129
